Results filed as inconclusive are left out.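 How the source made its calls, unless noted: active means viability increase at or above a cutoff of the median across tested compounds plus 3 SD (cut at about 8.5% in these data, passing the limit was not always enough); inconclusive means some gains above the cutoff, reason not given; inactive means the rest.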
Key:
[1] = OD615 S. cerevisiae growth inhibition, permissive medium, pilot counter-assay, permissive growth control for S. cerevisiae lifespan shortening project (AID 705;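 active means growth inhibition above 25% in both replicates, a cutoff set 3 SD above the mean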); details: OD615, 24 h, at 10 µM, active compounds read high
Method in brief: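 System – S. cerevisiae with engineered DeaD lifespan system · Buffer or medium – SC raffinose/galactose permissive medium · Schedule – cells pre-grown 4 h, then 24 h compound exposure, 30 °C humidified · Technique – culture turbidity as optical density at 615 nm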

[2] = Restrictive medium S. cerevisiae growth inhibition, OD615, pilot screen of yeast lifespan reduction project, restrictive growth control (AID 706;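 active means growth inhibition above a set limit, 3 SD over mean compound inhibition, in both replicates, cut at about 43% in these data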;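 further: modified DeaD lifespan yeast strain shifted to restrictive glucose medium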); details: OD615, 48 h, at 10 µM, active compounds read high
Method in brief: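 Material: engineered S. cerevisiae DeaD strain / Medium: glucose-based CSMM-D restrictive medium / Compound: single dose of 10 µM compound final, 0.25% DMSO / Timing: 4 h pre-incubation, 48 h exposure at 30 °C / Technique: OD615 absorbance reading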

[3] = viability gain of MRP-1-high H69AR cells under doxorubicin, pilot screen, MRP-1 activator project, CellTiter-Glo, duplicate (AID 807); details: H69AR viability with doxorubicin, CellTiter-Glo luminescence; at 10 µM; active compounds read high;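 further: compound pretreatment 18-22 h then 72 h combined with doxorubicin; 0% = doxorubicin alone and 100% = vehicle without doxorubicin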
[4] = growth suppression of beta-catenin knockout HCT116, pilot screen, human colon tumor cells (AID 823;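 active means cell viability at or below a set limit in both duplicate runs, the limit being the all-compound median minus 4 SD, cut at about 23% in these data, passing the limit was not always enough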;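 further: 0% = wells killed by 20 µM Hyamine and 100% = untreated DMSO cell wells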); details: CellTiter-Glo, 60 h, at 10 µM, active compounds read low
[5] = growth suppression of PTEN-deleted HCT116, pilot screen, cell-based, HCT116 clonal line, CellTiter-Glo (AID 824;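 active means viability at or below 27.92% in each of two runs, the all-compound median minus 4 SD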;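 further: 0% = 20 µM Hyamine control and 100% = vehicle cell control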); details: 60 h, at 10 µM, active compounds read low
[6] = inhibitors of the yeast RAM network, pilot screen, dse1pr::URA3 reporter, 5-FOA selection (AID 869;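 active means inhibition over a set limit, the all-compound mean plus 3 SD, in both replicate runs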;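 further: 0% = DMSO wells with no growth and 100% = 10 µM 1-NA-PP1 with full growth; RAM network block rescues cells from 5-FOA so hits raise OD615 growth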); details: S. cerevisiae dse1pr::URA3 5-FOA growth, OD615, 2 d; at 10 µM; active compounds read high; strain carries analog-sensitive mutant Cbk1 kinase
[7] = RAM signaling pathway blockade in yeast – S. cerevisiae, Pdr1DBD-CYC8 efflux-inhibited sensitized strain, primary screen (AID 1298;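 active means RAM network inhibition above 8.4% in each of two replicates, 3 SD over the compound average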;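 further: 0% = DMSO untreated cells without growth and 100% = 10 µM 1-NA-PP1 full growth; higher means more yeast growth rescued from 5-FOA killing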); details: S. cerevisiae cbk1-as DSE1-URA3 strain, 5-FOA growth OD615, 2 d; at 50 µM; active compounds read high

Cc1cccc(-n2ccnc2SCC(=O)Nc2nnc(C)s2)c1
inactive: growth inhibition [1] -5.12% | growth inhibition [2] 20.3% | viability increase [3] -4.56% | viability [4] 76.9% | viability [5] 72.8% | inhibition [6] 1.13% | RAM network inhibition [7] 6.22%

Cc1ccc(-c2nc(NC(=O)CSc3nnc(C)s3)ns2)cc1
inactive: growth inhibition [1] -5.46% | growth inhibition [2] 2.65% | viability increase [3] -0.8% | viability [4] 123% | viability [5] 102% | inhibition [6] 0.34% | RAM network inhibition [7] 2.66%

CC(=O)Nc1ccc(S(=O)(=O)Nc2nc(C)cc(-n3nc(C)cc3C)n2)cc1
inactive: growth inhibition [1] -8.39% | growth inhibition [2] -6.55% | viability increase [3] -1.84% | viability [4] 102% | viability [5] 102% | inhibition [6] 1.25% | RAM network inhibition [7] 2.89%

COc1ccc(Nc2cc(C)nc3nc(C)nn23)c(OC)c1
inactive: growth inhibition [1] -2.91% | growth inhibition [2] 4.67% | viability increase [3] -1.65% | viability [4] 109% | viability [5] 106% | inhibition [6] 0.83% | RAM network inhibition [7] 0.32%

CCCC(C(=O)N1CCOCC1)N1C(=O)C2C3C=CC(C3)C2C1=O (configuration not stated)
inactive: growth inhibition [1] -8.63% | growth inhibition [2] 3.61% | viability increase [3] 0.84% | viability [4] 99% | viability [5] 99% | inhibition [6] 0.215% | RAM network inhibition [7] -0.83%

CC(C)C(C(=O)NC(C)(C)C)N1C(=O)c2ccccc2C1=O (configuration not stated)
inactive: growth inhibition [1] -7.04% | growth inhibition [2] 0.73% | viability increase [3] 0.34% | viability [4] 101% | viability [5] 101% | inhibition [6] -0.63% | RAM network inhibition [7] 12.4%

CCOc1ccc(C(C)NC(=O)CCC(=O)O)cc1 (configuration not stated)
inactive: growth inhibition [1] -4.12% | growth inhibition [2] -1.54% | viability increase [3] -1.24% | viability [4] 93.4% | viability [5] 89% | inhibition [6] 1.27% | RAM network inhibition [7] 0.68%

CC1=C(C(N)=O)C(c2ccccc2)n2nc(-c3cccs3)nc2N1 (configuration not stated)
inactive: growth inhibition [1] -9.84% | growth inhibition [2] 2.11% | viability increase [3] -3.8% | viability [4] 101% | viability [5] 93.8% | inhibition [6] 2.46% | RAM network inhibition [7] 3.65%

CC(=O)c1cccc(NC(=O)C2CCCN2S(=O)(=O)c2cccc3cccnc23)c1 (configuration not stated)
inactive: growth inhibition [1] -1.04% | growth inhibition [2] 3.5% | viability increase [3] -5.23% | viability [4] 74.4% | viability [5] 82.7% | inhibition [6] 1.09% | RAM network inhibition [7] 6.23%

CN(CC(=O)N1CCc2ccccc21)S(=O)(=O)c1cccc2cccnc12
inactive: growth inhibition [1] -0.355% | growth inhibition [2] -2.55% | viability increase [3] -3.47% | viability [4] 93.9% | viability [5] 90.8% | inhibition [6] 1.47% | RAM network inhibition [7] 8.8%

O=C(CC(=O)N1CCN(c2ccccn2)CC1)Nc1ccc2nc3n(c(=O)c2c1)CCCCC3
inactive: growth inhibition [1] -3.13% | growth inhibition [2] -3.46% | viability increase [3] 0.08% | viability [4] 101% | viability [5] 100% | inhibition [6] 0.87% | RAM network inhibition [7] 2.7%

O=C(COc1cc(=O)n2c(n1)SCCC2)c1ccccc1
inactive: growth inhibition [1] -6.77% | growth inhibition [2] -2.62% | viability increase [3] -1.08% | viability [4] 102% | viability [5] 92.7% | inhibition [6] 1.56% | RAM network inhibition [7] 1.89%

Cc1ccc2c(c1)NCC(C(=O)NCc1ccccc1)O2 (configuration not stated)
inactive: growth inhibition [1] -10.4% | growth inhibition [2] 2.51% | viability increase [3] 0.49% | viability [4] 103% | viability [5] 88.6% | inhibition [6] 1.46% | RAM network inhibition [7] 0.25%

OCCN1CCN(c2ncnc3ccc(Br)cc23)CC1
inactive: growth inhibition [1] -15.5% | growth inhibition [2] 4.06% | viability increase [3] -4.77% | viability [4] 99.1% | viability [5] 96.7% | inhibition [6] -0.12% | RAM network inhibition [7] -1.2%

O=C1c2ccccc2C(Nc2ccc3c(c2)OCCO3)N1c1ccc(Cl)cn1 (configuration not stated)
inactive: growth inhibition [1] -12.2% | growth inhibition [2] 3.92% | viability increase [3] 1.76% | viability [4] 81.7% | viability [5] 75.2% | inhibition [6] 1.83% | RAM network inhibition [7] 9.61%

O=C(Nc1ccccc1Oc1ccccc1)C1CC1
inactive: growth inhibition [1] -13.6% | growth inhibition [2] 3.26% | viability increase [3] -2.26% | viability [4] 89.5% | viability [5] 93.1% | inhibition [6] 0.595% | RAM network inhibition [7] 3.21%

c1ccc2c(c1)[nH]c1nc3nncn3nc12
inactive: growth inhibition [1] -7.18% | growth inhibition [2] -14.9% | viability increase [3] -1.07% | viability [4] 94% | viability [5] 93% | inhibition [6] 1.29% | RAM network inhibition [7] 7.04%

CC1=C(C#N)C2C(/C1=N/O)C2(C)C (configuration not stated)
inactive: growth inhibition [1] -4.15% | growth inhibition [2] -6.87% | viability increase [3] -1.76% | viability [4] 95% | viability [5] 85.3% | inhibition [6] 0.79% | RAM network inhibition [7] 1.21%

CCN(CCNS(=O)(=O)c1ccc2c(c1)oc(=O)n2C)c1ccccc1
inactive: growth inhibition [1] -5.19% | growth inhibition [2] -5.92% | viability increase [3] -1.13% | viability [4] 108% | viability [5] 105% | inhibition [6] 4.3% | RAM network inhibition [7] 1.2%

COCCCN1C(=O)C(O)=C(C(=O)c2ccc(C)o2)C1c1cccc(Br)c1 (configuration not stated)
inactive: growth inhibition [1] -10.6% | growth inhibition [2] -3.15% | viability increase [3] -0.41% | viability [4] 106% | viability [5] 106% | inhibition [6] -0.2% | RAM network inhibition [7] 4.3%

Cc1nc(CNS(=O)(=O)c2ccc3ccccc3c2)cs1
inactive: growth inhibition [1] -0.84% | growth inhibition [2] 3.39% | viability increase [3] -1.37% | viability [4] 97.8% | viability [5] 87.9% | inhibition [6] 2.13% | RAM network inhibition [7] 0%

COc1c(Cl)ccc(Cl)c1C(=O)OCC(=O)O
inactive: growth inhibition [1] -7.06% | growth inhibition [2] -27.7% | viability increase [3] -2.73% | viability [4] 86% | viability [5] 86.9% | inhibition [6] 1.39% | RAM network inhibition [7] 4.54%

O=C(CCNS(=O)(=O)c1cccc2nsnc12)NCCC1=CCCCC1
inactive: growth inhibition [1] -8.97% | growth inhibition [2] -9.04% | viability increase [3] -2.88% | viability [4] 90.6% | viability [5] 94.8% | inhibition [6] 2.49% | RAM network inhibition [7] 6.94%

CN1CCN(S(=O)(=O)c2cccc(S(=O)(=O)c3ccc(Cl)c(Cl)c3)c2)CC1
inactive: growth inhibition [1] -1.71% | growth inhibition [2] -7.33% | viability increase [3] -2.58% | viability [4] 91.1% | viability [5] 83.7% | inhibition [6] 0.59% | RAM network inhibition [7] 4.5%

CCCNC(=O)N1CCN(c2nc(C(C)C)c3c(c2C#N)CC(C)(C)OC3)CC1
inactive: growth inhibition [1] -12.9% | growth inhibition [2] -6.2% | viability increase [3] 2.34% | viability [4] 68.8% | viability [5] 61.5% | inhibition [6] 2.17% | RAM network inhibition [7] 8.42%

CCCn1cnc2cc(NCc3ccccn3)ccc21
inactive: growth inhibition [1] -5.07% | growth inhibition [2] 8.03% | viability increase [3] -2.58% | viability [4] 98.5% | viability [5] 100% | inhibition [6] 2.06% | RAM network inhibition [7] -2.3%

O=C(NCC1(c2ccccc2)CCOCC1)c1ccc(Br)o1
inactive: growth inhibition [1] -2.18% | growth inhibition [2] -3.91% | viability increase [3] 2.31% | viability [4] 93% | viability [5] 92.3% | inhibition [6] 0.365% | RAM network inhibition [7] 2.97%

CCOc1ccc(NC2c3ccccc3C(=O)N2c2ccc(Cl)cn2)cc1 (configuration not stated)
inactive: growth inhibition [1] -14% | growth inhibition [2] -15.6% | viability increase [3] -1.1% | viability [4] 94.2% | viability [5] 94.6% | inhibition [6] 3.93% | RAM network inhibition [7] 3.42%

CC(C)CC(=O)Nc1ccc2oc(-c3cccnc3)nc2c1
inactive: growth inhibition [1] 2.48% | growth inhibition [2] 2.53% | viability increase [3] -1.73% | viability [4] 100% | viability [5] 94% | inhibition [6] 1.53% | RAM network inhibition [7] -0.72%

Cc1cc2nsnc2c(S(=O)(=O)NCC(=O)O)c1C
inactive: growth inhibition [1] -7.75% | growth inhibition [2] -1.79% | viability increase [3] 1.73% | viability [4] 100% | viability [5] 102% | inhibition [6] 2.25% | RAM network inhibition [7] 0.2%

COc1ccc2c(c1)C(=O)CC(c1ccccc1F)O2 (configuration not stated)
inactive: growth inhibition [1] -12% | growth inhibition [2] -1.22% | viability increase [3] -3.63% | viability [4] 65.4% | viability [5] 74.3% | inhibition [6] 1.22% | RAM network inhibition [7] 5.83%

Cc1cccc(C)c1NC(=O)C1(N(Cc2ccco2)C(=O)CC2NC(=O)NC2=O)CCCCC1 (configuration not stated)
inactive: growth inhibition [1] -7.47% | growth inhibition [2] -10.5% | viability increase [3] -2.27% | viability [4] 92.7% | viability [5] 93.9% | inhibition [6] 1.23% | RAM network inhibition [7] 0.68%

O=C(Nn1nnnc1Nc1ccccc1)C12CC3CC(CC(C3)C1)C2
inactive: growth inhibition [1] -3.62% | growth inhibition [2] -2.85% | viability increase [3] -5.83% | viability [4] 85.2% | viability [5] 86.5% | inhibition [6] 2.17% | RAM network inhibition [7] 4.63%

O=C(Nc1ccc(OC(F)(F)F)cc1)c1cnc2n(c1=O)CCS2
inactive: growth inhibition [1] -14.9% | growth inhibition [2] -1.33% | viability increase [3] 2.36% | viability [4] 89.9% | viability [5] 79.1% | inhibition [6] 3.13% | RAM network inhibition [7] 4.63%

CCOC(=O)N1CCN(C(=O)c2oc(=O)c3ccccc3c2-c2ccc(C)cc2)CC1
inactive: growth inhibition [1] -8.36% | growth inhibition [2] -8.23% | viability increase [3] 1.15% | viability [4] 96.2% | viability [5] 102% | inhibition [6] 1.23% | RAM network inhibition [7] 3.87%

Cc1cc(N2CCN(C(=O)c3ccco3)CC2)n2nc(C)nc2n1
inactive: growth inhibition [1] -6.63% | growth inhibition [2] 5.6% | viability increase [3] -3.61% | viability [4] 95.5% | viability [5] 98.2% | inhibition [6] 0.95% | RAM network inhibition [7] -0.63%

From PubChem BioAssay
